Activity calls are given as the source filed them. No cut-off for these calls is given here.
Experiments:
[1] = system: MDA-MB-231; experiment: Induction of apoptosis in human MDA-MB-231 cells assessed as viable cells at 2 uM incubated for 48 hrs by annexin V-FITC and PI staining based flow cytometry analysis (reference value: 90.49 %); format: functional; conditions: read-out: Activity
[2] = target: T1, Aurora kinase A (Homo sapiens, UniProt O14965); experiment: Inhibition of Aurora A (unknown origin) incubated for 1 hrs by HTRF assay
T1 sequence (O14965 whole entry): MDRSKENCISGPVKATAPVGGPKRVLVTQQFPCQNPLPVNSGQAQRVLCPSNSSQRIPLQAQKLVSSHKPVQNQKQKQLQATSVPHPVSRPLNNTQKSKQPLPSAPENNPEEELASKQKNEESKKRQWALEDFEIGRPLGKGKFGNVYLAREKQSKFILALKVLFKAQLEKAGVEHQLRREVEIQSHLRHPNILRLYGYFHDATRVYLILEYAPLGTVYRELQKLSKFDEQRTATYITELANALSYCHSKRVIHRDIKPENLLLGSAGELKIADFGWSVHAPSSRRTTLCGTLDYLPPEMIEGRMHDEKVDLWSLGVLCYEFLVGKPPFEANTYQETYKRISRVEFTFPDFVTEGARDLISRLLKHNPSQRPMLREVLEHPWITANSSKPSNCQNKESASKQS

[3] = system: MDA-MB-231; experiment: Induction of cell cycle arrest in human MDA-MB-231 cells assessed as increase G2/M phase accumulation incubated for 24 hrs by PI staining based flow cytometry analysis; format: functional; conditions: dose 1-4 µM
[4] = system: MDA-MB-231; experiment: Induction of cell cycle arrest in human MDA-MB-231 cells assessed as G0/G1 phase accumulation at 4 uM incubated for 24 hrs by PI staining based flow cytometry analysis (reference value: 42.84 %); format: functional
[5] = system: MDA-MB-231; experiment: Induction of apoptosis in human MDA-MB-231 cells assessed as increase in caspase-3 cleavage at 1 to 4 uM incubated for 48 hrs by Western blot analysis; format: functional, cell-based; conditions: dose 1-4 µM
Procedure, shortened: (§1)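 MDA-MB-231 cells treated for 48 h at set concentrations. Cleaved PARP, cleaved caspase-3 and cleaved caspase-9 detected by Western blot and quantified by densitometry. Mean ± SEM, n = 3.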

[6] = system: MDA-MB-231; experiment: Induction of apoptosis in human MDA-MB-231 cells assessed as viable cells at 1 uM incubated for 48 hrs by annexin V-FITC and PI staining based flow cytometry analysis (reference value: 90.49 %); format: functional; conditions: read-out: Activity
[7] = system: MDA-MB-231; experiment: Induction of apoptosis in human MDA-MB-231 cells assessed as late apoptotic cells at 1 uM incubated for 48 hrs by annexin V-FITC and PI staining based flow cytometry analysis (reference value: 2.52 %); format: functional
[8] = system: PC-3; experiment: Cytotoxicity against human PC-3 cells assessed as reduction in cell viability incubated for 72 hrs by MTT assay; format: functional, cell-based; conditions: PC-3, 72 h
Procedure, shortened: (§2)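 MTT viability assay. Cells kept in DMEM with 10% FBS at 37 °C and 5% CO2. Seeded at 5×10^3 cells per well and exposed to a range of compound concentrations from 20 mM DMSO stocks. IC50 is the mean of triplicate measurements.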

[9] = system: MDA-MB-231; experiment: Cytotoxicity against human MDA-MB-231 cells assessed as cell shrinkage at >1 uM incubated for 48 hrs; format: functional, cell-based; conditions: dose microM >1, time 48.0 hrs
[10] = system: MDA-MB-231; experiment: Induction of cell cycle arrest in human MDA-MB-231 cells assessed as S phase accumulation at 4 uM incubated for 24 hrs by PI staining based flow cytometry analysis (reference value: 38.65 %); format: functional
[11] = system: MDA-MB-231; experiment: Induction of apoptosis in human MDA-MB-231 cells assessed as viable cells at 4 uM incubated for 48 hrs by annexin V-FITC and PI staining based flow cytometry analysis (reference value: 90.49 %); format: functional; conditions: read-out: Activity
[12] = system: MDA-MB-231; experiment: Induction of apoptosis in human MDA-MB-231 cells assessed as early apoptotic cells at 2 uM incubated for 48 hrs by annexin V-FITC and PI staining based flow cytometry analysis (reference value: 3.90 %); format: functional
[13] = system: MDA-MB-231; experiment: Induction of cell cycle arrest in human MDA-MB-231 cells assessed as G0/G1 phase accumulation at 2 uM incubated for 24 hrs by PI staining based flow cytometry analysis (reference value: 42.84 %); format: functional
[14] = system: MDA-MB-231; experiment: Induction of apoptosis in human MDA-MB-231 cells assessed as late apoptotic cells at 4 uM incubated for 48 hrs by annexin V-FITC and PI staining based flow cytometry analysis (reference value: 2.52 %); format: functional
[15] = system: MDA-MB-231; experiment: Cytotoxicity against human MDA-MB-231 cells assessed as cell blebbing at >1 uM incubated for 48 hrs; format: functional, cell-based; conditions: dose microM >1, time 48.0 hrs
[16] = system: MDA-MB-231; experiment: Induction of cell cycle arrest in human MDA-MB-231 cells assessed as G2/M phase accumulation at 5 uM incubated for 16 hrs by PI staining based flow cytometry analysis (reference value: 16.62 %)
[17] = system: MDA-MB-231; experiment: Induction of apoptosis in human MDA-MB-231 cells assessed as early apoptotic cells at 1 uM incubated for 48 hrs by annexin V-FITC and PI staining based flow cytometry analysis (reference value: 3.90 %); format: functional
[18] = system: MDA-MB-231; experiment: Induction of apoptosis in human MDA-MB-231 cells assessed as necrotic cells at 4 uM incubated for 48 hrs by annexin V-FITC and PI staining based flow cytometry analysis (reference value: 3.08 %); format: functional
[19] = system: MDA-MB-231; experiment: Antiproliferative activity against human MDA-MB-231 cells assessed as reduction in cell growth incubated for 48 hrs; format: functional, cell-based; conditions: dose 0.5-2 µM
[20] = target: T2, Aurora kinase A (Homo sapiens) (UniProt O14965); experiment: Inhibition of Aurora A in human MDA-MB-231 cells assessed as reduction in Histone H3 phosphorylation incubated for 24 hrs by Western blot analysis; format: cell-based; conditions: dose 1-4 µM
T2 sequence (whole entry): T1 sequence (O14965 whole entry)
Procedure, shortened: (§3)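 MDA-MB-231 cells exposed to DMSO or drug at set concentrations for 24 h. Western blot for phospho-Aurora A at Thr288 or phospho-histone H3 at Ser10, with total Aurora A, histone H3 and GAPDH antibodies also used. Bands quantified by densitometry.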

[21] = system: MDA-MB-231; experiment: Cytotoxicity against human MDA-MB-231 cells assessed as reduction in cell viability incubated for 72 hrs by MTT assay; format: functional, cell-based; conditions: MDA-MB-231, 72 h; procedure, shortened: as §2
[22] = system: MDA-MB-231; experiment: Induction of cell cycle arrest in human MDA-MB-231 cells assessed as S phase accumulation at 2 uM incubated for 24 hrs by PI staining based flow cytometry analysis (reference value: 38.65 %); format: functional
[23] = system: MDA-MB-231; experiment: Induction of cell cycle arrest in human MDA-MB-231 cells assessed as G2/M phase accumulation at 1 uM incubated for 24 hrs by PI staining based flow cytometry analysis (reference value: 16.62 %); format: functional
[24] = system: SH-SY5Y; experiment: Cytotoxicity against human SH-SY5Y cells assessed as reduction in cell viability incubated for 72 hrs by MTT assay; format: functional, cell-based; procedure, shortened: as §2
[25] = system: MDA-MB-231; experiment: Induction of apoptosis in human MDA-MB-231 cells assessed as increase in caspase-9 cleavage at 1 to 4 uM incubated for 48 hrs by Western blot analysis; format: functional, cell-based; conditions: dose 1-4 µM; procedure, shortened: as §1
[26] = system: MDA-MB-231; experiment: Induction of apoptosis in human MDA-MB-231 cells assessed as late apoptotic cells at 2 uM incubated for 48 hrs by annexin V-FITC and PI staining based flow cytometry analysis (reference value: 2.52 %); format: functional
[27] = system: MDA-MB-231; experiment: Induction of apoptosis in human MDA-MB-231 cells; format: functional, cell-based; conditions: dose 1-4 µM
[28] = system: MDA-MB-231; experiment: Induction of cell cycle arrest in human MDA-MB-231 cells assessed as G2/M phase accumulation at 2 uM incubated for 24 hrs by PI staining based flow cytometry analysis (reference value: 16.62 %); format: functional
[29] = target: Aurora kinase B (Homo sapiens, UniProt Q96GD4); experiment: Inhibition of Aurora B (unknown origin) incubated for 1 hrs by HTRF assay
[30] = target: T2, Aurora kinase A (Homo sapiens); experiment: Inhibition of Aurora A in human MDA-MB-231 cells assessed as reduction in Aurora Thr288 residue phosphorylation incubated for 24 hrs by Western blot analysis; format: cell-based; conditions: dose 1-4 µM; procedure, shortened: as §3
[31] = system: MDA-MB-231; experiment: Induction of apoptosis in human MDA-MB-231 cells assessed as increase in PARP cleavage at 1 to 4 uM incubated for 48 hrs by Western blot analysis; format: functional, cell-based; conditions: dose 1-4 µM; procedure, shortened: as §1
[32] = system: MDA-MB-231; experiment: Induction of apoptosis in human MDA-MB-231 cells assessed as necrotic cells at 1 uM incubated for 48 hrs by annexin V-FITC and PI staining based flow cytometry analysis (reference value: 3.08 %); format: functional
[33] = system: MDA-MB-231; experiment: Induction of apoptosis in human MDA-MB-231 cells assessed as necrotic cells at 2 uM incubated for 48 hrs by annexin V-FITC and PI staining based flow cytometry analysis (reference value: 3.08 %); format: functional
[34] = system: MDA-MB-231; experiment: Induction of apoptosis in human MDA-MB-231 cells assessed as early apoptotic cells at 4 uM incubated for 48 hrs by annexin V-FITC and PI staining based flow cytometry analysis (reference value: 3.90 %); format: functional
[35] = system: MDA-MB-231 (Homo sapiens); experiment: Anticlonogenic activity against human MDA-MB-231 cells assessed as inhibition of colony formation at 0.5 to 2 uM incubated for 72 hrs followed by replacement of medium and measured after 10 days by crystal violet staining based visual analysis; conditions: dose 0.5-2 µM
[36] = system: MDA-MB-231; experiment: Induction of cell cycle arrest in human MDA-MB-231 cells assessed as S phase accumulation at 1 uM incubated for 24 hrs by PI staining based flow cytometry analysis (reference value: 38.65 %); format: functional
[37] = system: MDA-MB-231; experiment: Induction of cell cycle arrest in human MDA-MB-231 cells assessed as G0/G1 phase accumulation at 1 uM incubated for 24 hrs by PI staining based flow cytometry analysis (reference value: 42.84 %); format: functional
[38] = Solubility of compound in water; format: physicochemical; conditions: buffer

Sequence of Aurora kinase B (Q96GD4 whole entry): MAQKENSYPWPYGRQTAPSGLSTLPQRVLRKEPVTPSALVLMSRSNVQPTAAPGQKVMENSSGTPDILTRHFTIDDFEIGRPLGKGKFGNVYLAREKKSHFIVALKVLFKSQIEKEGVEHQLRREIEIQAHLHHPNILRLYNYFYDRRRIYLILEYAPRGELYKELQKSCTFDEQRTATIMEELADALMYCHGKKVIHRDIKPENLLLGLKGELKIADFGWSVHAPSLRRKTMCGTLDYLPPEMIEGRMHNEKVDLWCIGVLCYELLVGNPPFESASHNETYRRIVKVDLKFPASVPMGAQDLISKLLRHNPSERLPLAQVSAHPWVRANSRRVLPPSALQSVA

In the case of `CCC(=O)Nc1nc2ccc(-c3ccc4ncn(CCN5CCOCC5)c(=O)c4c3)cc2[nH]1`, the viability at 2 µM [1] is reported as 68.2%, the IC50 [2] is reported as 21.9 nM and the Activity [3] is reported as “Dose-dependent effect”. The Activity [4] was 5.59%, the Activity [5] was “Active” and the viability at 1 µM [6] was 89%. The Activity [7] was 2.71%, the IC50 [8] was 1090 nM and the Activity [9] was “Active”. It also gave an Activity [10] of 6.99%, a viability at 4 µM [11] of 53.4% and an Activity [12] of 11.61%. For the same compound, the Activity [13] was 28.68%, the Activity [14] was 15.41% and the Activity [15] was “Active”. It also gave an Activity [16] of 76.19%, an Activity [17] of 4.27% and an Activity [18] of 15.91%. The Activity [19] was “Dose-dependent effect”, the inhibition [20] was “Dose-dependent effect” and the IC50 [21] was 380 nM. The Activity [22] was 25.43%, the Activity [23] was 21.84% and the IC50 [24] was 770 nM. The Activity [25] was “Active”, the Activity [26] was 8.25% and the Activity [27] was “Dose-dependent effect”. The Activity [28] was 39.38%, the IC50 [29] was 273 nM and the inhibition [30] was “Dose-dependent effect”. For the same compound, the Activity [31] was “Active”, the Activity [32] was 4.02% and the Activity [33] was 11.9%. For the same compound, the Activity [34] was 15.33%, the Activity [35] was “Active” and the Activity [36] was 38.28%. The Activity [37] was 36.36%.

`Cc1cc(Nc2cc(N3CCN(C)CC3)nc(/C=C/c3ccccc3)n2)n[nH]1` [ENMD-2076] showed an IC50 [8] of 670 nM and an IC50 [21] of 480 nM.

`CCN(CC)C(=O)Nc1nc2ccc(-c3ccc4ncn(CCN5CCOCC5)c(=O)c4c3)cc2[nH]1` showed an IC50 [8] of 8130 nM, an IC50 [21] of 1760 nM and an IC50 [24] of 2520 nM. For the same compound, the solubility [38] was “Soluble”.

Compound `CCC(=O)Nc1nc2ccc(-c3ccc4ncn(CCc5c[nH]c6ccccc56)c(=O)c4c3)cc2[nH]1` has an IC50 [2] of 27.1 nM, an IC50 [8] of 1670 nM and an IC50 [21] of 550 nM. For the same compound, the IC50 [24] was 1230 nM, the IC50 [29] was 330 nM and the solubility [38] was “Insoluble”.

Work on `CCC(=O)Nc1nc2ccc(-c3ccc4ncn(CCN5CCCCC5)c(=O)c4c3)cc2[nH]1` yielded an IC50 [8] of 6570 nM, an IC50 [21] of 1230 nM and an IC50 [24] of 4020 nM.

Source: ChEMBL document CHEMBL4765263, “Design, synthesis, biological evaluation of 6-(2-amino-1H-benzo[d]imidazole-6-yl)quinazolin-4(3H)-one derivatives as novel anticancer agents with Aurora kinase inhibition” (Eur J Med Chem, 2020)
